Assay results reported in ChEMBL document CHEMBL2034906, “Inhibition of tumor cells interacting with stromal cells by xanthones isolated from a Costa Rican Penicillium sp” (J Nat Prod, 2012).

Legend:
PC-3 [1] = test: Cytotoxicity against human PC3 cells after 48 hrs by luminometric analysis; format: functional, cell-based; settings: PC-3, 48 h
Procedure, shortened: (§1)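 Tumor cells were cultured without HS-5 stromal cells and treated with increasing compound concentrations for 48 h. Luciferin substrate was added, cultures were incubated 30 min, and bioluminescence was read on a luminometer. Signal was normalized to the non-treated control, with each condition in quadruplicate, and IC50 was calculated.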

[2] = Cytotoxicity against human 8226/DOX40 cells after 48 hrs by luminometric analysis; format: functional, cell-based; procedure, shortened: as §1
RPMI-8226 [3] = test: Ratio of IC50 for human RPMI8226 cells in absence of HS5 bone marrow stromal cells to IC50 for human RPMI8226 in presence of HS5 bone marrow stromal cells; format: functional
RPMI-8226 [4] = test: Cytotoxicity against human RPMI8226 cells after 48 hrs by luminometric analysis in presence of HS5 bone marrow stromal cells; format: functional, cell-based; settings: RPMI-8226, 48 h
Procedure, shortened: (§2)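 Tumor cells were co-cultured with HS-5 bone marrow stromal cells. For non-adherent tumors, stroma was seeded overnight, then tumor cells were overlaid and treated the next day. For adherent tumors, stroma and tumor cells were plated together overnight, then treated. Cells received increasing compound concentrations for 48 h. Luciferin was added for 30 min and bioluminescence read. Signal was normalized to the untreated control, in quadruplicate, and IC50 was calculated.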

[5] = Cytotoxicity against human KMS34 cells after 48 hrs by luminometric analysis; format: functional, cell-based; settings: KMS-34, 48 h; procedure, shortened: as §1
MDA-MB-231 [6] = test: Cytotoxicity against human MDA-MB-231 cells after 48 hrs by luminometric analysis in presence of HS5 bone marrow stromal cells; format: functional, cell-based; settings: MDA-MB-231, 48 h; procedure, shortened: as §2
[7] = Cytotoxicity against human Farage cells after 48 hrs by luminometric analysis in presence of HS5 bone marrow stromal cells; format: functional, cell-based; procedure, shortened: as §2
[8] = Cytotoxicity against human OCILY17R cells after 48 hrs by luminometric analysis; format: functional, cell-based; procedure, shortened: as §1
[9] = Cytotoxicity against human KU-812F cells after 48 hrs by luminometric analysis in presence of HS5 bone marrow stromal cells; format: functional, cell-based; procedure, shortened: as §2
MDA-MB-231 [10] = test: Cytotoxicity against human MDA-MB-231 cells after 48 hrs by luminometric analysis; format: functional, cell-based; settings: MDA-MB-231, 48 h; procedure, shortened: as §1
OPM-2 [11] = test: Cytotoxicity against human OPM2 cells after 48 hrs by luminometric analysis in presence of HS5 bone marrow stromal cells; format: functional, cell-based; settings: OPM-2, 48 h; procedure, shortened: as §2
PC-3 [12] = test: Cytotoxicity against human PC3 cells after 48 hrs by luminometric analysis in presence of HS5 bone marrow stromal cells; format: functional, cell-based; settings: PC-3, 48 h; procedure, shortened: as §2
[13] = Cytotoxicity against human OCI-My5 cells after 48 hrs by luminometric analysis; format: functional, cell-based; settings: OCI-My5, 48 h; procedure, shortened: as §1
[14] = Cytotoxicity against human MM1S cells after 48 hrs by luminometric analysis; format: functional, cell-based; settings: MM1.S; procedure, shortened: as §1
NCI-H929 (Homo sapiens) [15] = test: Cytotoxicity against human NCI-H929 cells after 48 hrs by luminometric analysis; settings: NCI-H929, 48 h
[16] = Cytotoxicity against human SVGp12 cells after 48 hrs by luminometric analysis; format: cell-based; settings: SVGp12, 48 h
[17] = Cytotoxicity against human OCILY17R cells after 48 hrs by luminometric analysis in presence of HS5 bone marrow stromal cells; format: functional, cell-based; procedure, shortened: as §2
HT [18] = test: Cytotoxicity against human HT cells after 48 hrs by luminometric analysis in presence of HS5 bone marrow stromal cells; format: functional, cell-based; procedure, shortened: as §2
[19] = Cytotoxicity against human KMS34 cells after 48 hrs by luminometric analysis in presence of HS5 bone marrow stromal cells; format: functional, cell-based; settings: KMS-34, 48 h; procedure, shortened: as §2
RPMI-8226 [20] = test: Cytotoxicity against human RPMI8226 cells after 48 hrs by luminometric analysis; format: functional, cell-based; settings: RPMI-8226, 48 h; procedure, shortened: as §1
[21] = Cytotoxicity against human OCI-My5 cells after 48 hrs by luminometric analysis in presence of HS5 bone marrow stromal cells; format: functional, cell-based; settings: OCI-My5, 48 h; procedure, shortened: as §2
[22] = Cytotoxicity against human HS5 cells after 48 hrs by luminometric analysis; format: cell-based; settings: HS5, 48 h
[23] = Cytotoxicity against human THLE3 cells after 48 hrs by luminometric analysis; format: cell-based; settings: THLE3, 48 h
[24] = Cytotoxicity against human Farage cells after 48 hrs by luminometric analysis; format: functional, cell-based; procedure, shortened: as §1
[25] = Cytotoxicity against human MM1S cells after 48 hrs by luminometric analysis in presence of HS5 bone marrow stromal cells; format: functional, cell-based; settings: MM1.S; procedure, shortened: as §2
HT [26] = test: Cytotoxicity against human HT cells after 48 hrs by luminometric analysis; format: functional, cell-based; procedure, shortened: as §1
L-363 [27] = test: Cytotoxicity against human L363 cells after 48 hrs by luminometric analysis; format: functional, cell-based; settings: L-363, 48 h; procedure, shortened: as §1
[28] = Cytotoxicity against human HOBIT cells after 48 hrs by luminometric analysis; format: cell-based
[29] = Cytotoxicity against human KU-812F cells after 48 hrs by luminometric analysis; format: functional, cell-based; procedure, shortened: as §1
OPM-2 [30] = test: Cytotoxicity against human OPM2 cells after 48 hrs by luminometric analysis; format: functional, cell-based; settings: OPM-2, 48 h; procedure, shortened: as §1
NCI-H929 (Homo sapiens) [31] = test: Cytotoxicity against human NCI-H929 cells after 48 hrs by luminometric analysis in presence of HS5 bone marrow stromal cells; settings: NCI-H929, 48 h
[32] = Cytotoxicity against human 8226/DOX40 cells after 48 hrs by luminometric analysis in presence of HS5 bone marrow stromal cells; format: functional, cell-based; procedure, shortened: as §2
L-363 [33] = test: Cytotoxicity against human L363 cells after 48 hrs by luminometric analysis in presence of HS5 bone marrow stromal cells; format: functional, cell-based; settings: L-363, 48 h; procedure, shortened: as §2

SMILES | IC50 (PC-3 [1]) [µM] | IC50 [2] [µM] | IC50 (RPMI-8226 [4]) [µM] | IC50 (MDA-MB-231 [6]) [µM] | IC50 [7] [µM] | IC50 [9] [µM] | IC50 (MDA-MB-231 [10]) [µM] | IC50 (OPM-2 [11]) [µM] | IC50 (PC-3 [12]) [µM] | IC50 [14] [µM] | IC50 (NCI-H929 (Homo sapiens) [15]) [µM] | IC50 (HT [18]) [µM] | IC50 (RPMI-8226 [20]) [µM] | IC50 [24] [µM] | IC50 [25] [µM] | IC50 (HT [26]) [µM] | IC50 [29] [µM] | IC50 (OPM-2 [30]) [µM] | IC50 (NCI-H929 (Homo sapiens) [31]) [µM] | IC50 [32] [µM] | also measured
CC(=O)OC[C@]12Oc3ccc(-c4ccc5c(c4O)C(=O)C4=C(O)C[C@@H](C)[C@@H](OC(C)=O)[C@@]4(CO)O5)c(O)c3C(=O)C1=C(O)C[C@@H](C)[C@H]2OC(C)=O [DICERANDROL B] | 34 | 2.2 | 1.2 | 5.5 | 1.3 | 3.6 | 8.5 | 1.5 | 14.1 | 7.3 | 10.2 | 1.3 | 2.4 | 1.6 | 8 | 1.2 | 2.7 | 1.9 | 3.4 | 2.3 | Ratio IC50 (RPMI-8226 [3]): 2; IC50 [5]: 5.5 µM; IC50 [8]: 4.6 µM; IC50 [13]: 2.8 µM; IC50 [16]: 13.7 µM; IC50 [17]: 5.2 µM; IC50 [19]: 9.3 µM; IC50 [21]: 5.7 µM; IC50 [22]: 13 µM; IC50 [23]: 10 µM; IC50 (L-363 [27]): 16.7 µM; IC50 [28]: 9.2 µM
CC(=O)O[C@@H]1[C@H](C)CC(O)=C2C(=O)c3c(ccc(-c4ccc5c(c4O)C(=O)C4=C(O)C[C@@H](C)[C@@H](OC(C)=O)[C@@]4(CO)O5)c3O)O[C@@]21CO [DICERANDROL A] | 100 | 22.8 | – | 38.4 | 14.8 | 46.6 | 43.3 | – | 71.7 | 28.9 | 42.5 | – | – | 15.6 | 33.3 | – | 24.6 | – | 22.9 | 36.9 | –
CC(=O)OC[C@]12Oc3c(-c4ccc5c(c4O)C(=O)C4=C(O)C[C@@H](C)[C@@H](OC(C)=O)[C@@]4(CO)O5)ccc(O)c3C(=O)C1=C(O)C[C@@H](C)[C@H]2OC(C)=O (relative stereo) | 122 | 15 | 8.9 | 34.2 | 10.5 | 24.2 | 43.4 | 10.5 | 66.3 | 37.1 | 54.5 | 9.9 | 12.9 | 12.4 | 47.1 | 10.8 | 14.6 | 12.7 | 35.2 | 21.6 | IC50 [5]: 22.6 µM; IC50 [8]: 31.1 µM; IC50 [13]: 18.8 µM; IC50 [17]: 47.4 µM; IC50 (L-363 [33]): 79.4 µM; IC50 [19]: 55.6 µM; IC50 [21]: 47.7 µM; IC50 (L-363 [27]): 66 µM
CC(=O)OC[C@]12Oc3cccc(O)c3C(=O)C1=C(O)C[C@@H](C)[C@H]2OC(C)=O (relative stereo) | 1380 | 11.6 | 34 | 118 | 38.7 | 95.9 | 164 | 44.8 | 216 | 168 | 188 | 34.9 | 71.6 | 200 | 186 | 100 | 44.9 | 42.8 | 94.8 | 24.2 | IC50 [5]: 153 µM; IC50 [8]: 1620 µM; IC50 [13]: 158 µM; IC50 [17]: 293 µM; IC50 (L-363 [33]): 199 µM; IC50 [19]: 199 µM; IC50 [21]: 384 µM; IC50 (L-363 [27]): 464 µM
CC(=O)OC[C@]12Oc3ccc(-c4ccc5c(c4O)C(=O)C4=C(O)C[C@@H](C)[C@@H](OC(C)=O)[C@@]4(COC(C)=O)O5)c(O)c3C(=O)C1=C(O)C[C@@H](C)[C@H]2OC(C)=O [DICERANDROL C] | 121 | 10 | 2.8 | 13.3 | 3.3 | 14.3 | 18.1 | 7.5 | 45.2 | 14.7 | 10.8 | 4 | 4.8 | 3.5 | 20.8 | 2.1 | 7.1 | 4.8 | 5.4 | 13.9 | –
